Experimental data: ChEMBL document CHEMBL4382241, “Synthesis and evaluation of third generation vitamin D3 analogues as inhibitors of Hedgehog signaling” (Eur J Med Chem, 2019)
Active and inactive are the calls of the source. The rule behind the calls is not given here.

Tests used:
[1] = species: Mus musculus; assay: Inhibition of Hedgehog signaling pathway in VDR-deficient mouse C3H10T1/2 cells assessed as change in CYP24A1 mRNA expression at 1 uM after 24 hrs by q-PCR analysis; set-up: scale not given: the % may be the effect or the level left
[2] = tested on: Medulloblastoma cell; assay: Antiproliferative activity against medulloblastoma cells derived from conditional patched knockout mouse after 48 hrs by [3H]-thymidine incorporation assay; assay type: functional
Procedure, shortened: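 Primary tumour cells from Math1-Cre;Ptc fl/fl medulloblastoma were isolated and cultured in vitro, then incubated with analogue for 48 h in a proliferation assay. GI50 is mean ± SEM of at least two separate experiments performed in triplicate.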

[3] = species: Mus musculus; assay: Inhibition of Hedgehog signaling pathway in Sufu-deficient mouse C3H10T1/2 cells assessed as reduction in oxysterol-induced Gli1 mRNA expression at 1 uM after 24 hrs by q-PCR analysis
[4] = species: Mus musculus; assay: Inhibition of Hedgehog signaling pathway in Sufu-deficient mouse C3H10T1/2 cells assessed as change in CYP24A1 mRNA expression at 1 uM after 24 hrs by q-PCR analysis; set-up: scale not given: the % may be the effect or the level left
[5] = molecular target: T1, Vitamin D3 receptor (Mus musculus) (UniProt P48281); assay: Activation of VDR in mouse C3H10T1/2 cells assessed as change in Cyp24A1 mRNA expression at 5 uM after 24 hrs by q-PCR analysis relative to control; assay type: cell-based
T1 sequence (whole entry): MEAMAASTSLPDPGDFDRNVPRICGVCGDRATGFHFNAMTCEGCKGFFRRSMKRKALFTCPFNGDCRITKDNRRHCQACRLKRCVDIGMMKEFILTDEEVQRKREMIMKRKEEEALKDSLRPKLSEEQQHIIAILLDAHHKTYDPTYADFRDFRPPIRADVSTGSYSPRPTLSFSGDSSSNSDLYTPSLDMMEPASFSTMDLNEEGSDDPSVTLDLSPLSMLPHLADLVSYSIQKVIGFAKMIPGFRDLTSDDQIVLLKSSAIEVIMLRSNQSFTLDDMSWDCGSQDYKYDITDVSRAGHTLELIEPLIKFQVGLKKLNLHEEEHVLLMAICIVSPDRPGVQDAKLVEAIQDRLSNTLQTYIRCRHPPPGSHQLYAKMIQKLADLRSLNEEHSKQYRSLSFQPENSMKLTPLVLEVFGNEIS

[6] = species: Mus musculus; assay: Inhibition of Hedgehog signaling pathway in VDR-deficient mouse C3H10T1/2 cells assessed as reduction in oxysterol-induced Gli1 mRNA expression at 1 uM after 24 hrs by q-PCR analysis
[7] = Half life in rat liver homogenates; assay type: ADME, tissue-based
[8] = species: Mus musculus; assay: Inhibition of Hedgehog signaling pathway in mouse C3H10T1/2 cells assessed as reduction in oxysterol-induced Gli1 mRNA expression at 1 uM after 24 hrs by q-PCR analysis relative to oxysterol alone; assay type: cell-based; set-up: scale not given: the % may be the effect or the level left
Procedure, shortened: (§1)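 Gli1 transcription was induced in C3H10T1/2 cells by co-treating with 20(S)-OHC and 22(S)-OHC (5 µM each) plus analogue for 24 h. Gli1 mRNA was quantified by qPCR and expressed as % of the oxysterol-only control (set to 100%). Data are mean ± SEM of at least two separate experiments run in triplicate.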

[9] = molecular target: T1, Vitamin D3 receptor (Mus musculus); assay: Activation of VDR in mouse ASZ001 cells assessed as change in Cyp24A1 mRNA expression at 1 uM after 48 hrs by q-PCR analysis relative to control; assay type: cell-based
[10] = Inhibition of Hedgehog signaling pathway in mouse C3H10T1/2 cells assessed as reduction in oxysterol-induced Gli1 mRNA expression after 24 hrs by q-PCR analysis; assay type: cell-based; conditions: C3H 10T1/2, 24 h
[11] = molecular target: T2, Vitamin D3 receptor (Mus musculus, UniProt P48281); assay: Activation of VDR in mouse ASZ001 cells assessed as change in Cyp24A1 mRNA expression after 48 hrs by q-PCR analysis; assay type: cell-based
T2 sequence (P48281 whole entry): T1 sequence (whole entry)
Procedure, shortened: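 In ASZ001 cells, full dose-response Cyp24A1 mRNA measurement by qPCR was done relative to DMSO control (1.0). EC50 values are mean ± SEM of at least two separate experiments performed in triplicate.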

[12] = Inhibition of Hedgehog signaling pathway in mouse ASZ001 cells assessed as reduction in […] Gli1 mRNA expression after 48 hrs by q-PCR analysis; assay type: cell-based; conditions: ASZ001, 48 h
[13] = molecular target: T1, Vitamin D3 receptor (Mus musculus); assay: Activation of VDR in mouse C3H10T1/2 cells assessed as change in Cyp24A1 mRNA expression at 2.5 uM after 24 hrs by q-PCR analysis relative to control; assay type: cell-based
[14] = species: Mus musculus; assay: Inhibition of Hedgehog signaling pathway in mouse C3H10T1/2 cells assessed as reduction in oxysterol-induced Gli1 mRNA expression at 2.5 uM after 24 hrs by q-PCR analysis relative to oxysterol alone; assay type: cell-based; procedure, shortened: as §1

SMILES | Activity [1] | GI50 [2] | inhibition [3] | Activity [4] | Activity [5] | inhibition [6] | half-life [7] | Activity [8] | Activity [9] | IC50 [10] | EC50 [11] | IC50 [12] | Activity [13] | % Gli1 activity [14]
C=C1/C(=C\C=C2/CCC[C@]3(C)[C@@H]([C@H](C)CCCC(C)(C)O)CC[C@@H]23)C[C@@H](O)C[C@@H]1O [CALCITRIOL] | 530% | 1400 nM | inactive | 590% | > 30000% | inactive | > 2 h | 30% | > 30000% | – | – | – | – | –
C=C1CC[C@H](O)C/C1=C/C=C1\CCC[C@]2(C)[C@@H]([C@H](C)CCCC(C)(C)O)CC[C@@H]12 [CALCIFEDIOL ANHYDROUS] | – | – | – | – | – | – | – | – | 11000% | 400 nM | 600 nM | 500 nM | > 30000% | 9.2%
